Source: ChEMBL document CHEMBL1159072, “Side chain SAR of bicyclic beta-lactamase inhibitors (BLIs). 1. Discovery of a class C BLI for combination with imipinem” (Bioorg Med Chem Lett, 2010)
pIC50: −log10 of the molar value.

What was measured:
[1] = molecular target: Beta-lactamase (Pseudomonas aeruginosa (strain ATCC 15692 / PAO1 / 1C / PRS 101 / LMG12228), UniProt P24735); test: Inhibition of Pseudomonas aeruginosa beta lactamase AmpC by spectrophotometry
Summary of the method: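 Nitrocefin hydrolysis by P. aeruginosa AmpC, enzyme and substrate in 100 mM KH2PO4 pH 7 with 0.005% BSA. Inhibitor serially diluted from DMSO and preincubated with AmpC 40 min at room temperature. Substrate then added for a further 40 min, quenched with 2.5 N acetic acid, absorbance read at 492 nm. IC50 taken from semi-log plots of inhibition versus concentration.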

[2] = molecular target: Beta-lactamase (Pseudomonas aeruginosa (strain ATCC 15692 / PAO1 / 1C / PRS 101 / LMG12228)) (UniProt P24735); test: Inhibition of Pseudomonas aeruginosa CL5701 beta lactamase AmpC assessed as concentration required to reduce imipenem MIC
[3] = test system: Pseudomonas aeruginosa; test: Antimicrobial activity against Pseudomonas aeruginosa CL5701 infected in mouse spleen assessed as reduction in colony forming unit at 2.5 mg/kg qid for 1 hr administered after 1.25 hrs of infusion; type: functional
Summary of the method: (§1)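 In vivo P. aeruginosa CL5701 infection: imipenem/cilastatin 2.5 mpk given with the BLI at 2.35 or 4.7 mpk, by 1.25 h infusion QID for 1 day. Bacterial CFU counted in the spleen and expressed as log reduction relative to imipenem/cilastatin alone.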

[4] = test system: Pseudomonas aeruginosa; test: Antimicrobial activity against Pseudomonas aeruginosa CL5701 infected in mouse spleen assessed as reduction in colony forming unit at 2.35 mg/kg qid for 1 hr administered after 1.25 hrs of infusion; type: functional; summary of the method: as §1
[5] = test system: Pseudomonas aeruginosa; test: Antimicrobial activity against Pseudomonas aeruginosa CL5701 infected in mouse spleen assessed as reduction in colony forming unit at 4.7 mg/kg qid for 1 hr administered after 1.25 hrs of infusion; type: functional; summary of the method: as §1

Beta-lactamase, sequence (P24735 whole entry): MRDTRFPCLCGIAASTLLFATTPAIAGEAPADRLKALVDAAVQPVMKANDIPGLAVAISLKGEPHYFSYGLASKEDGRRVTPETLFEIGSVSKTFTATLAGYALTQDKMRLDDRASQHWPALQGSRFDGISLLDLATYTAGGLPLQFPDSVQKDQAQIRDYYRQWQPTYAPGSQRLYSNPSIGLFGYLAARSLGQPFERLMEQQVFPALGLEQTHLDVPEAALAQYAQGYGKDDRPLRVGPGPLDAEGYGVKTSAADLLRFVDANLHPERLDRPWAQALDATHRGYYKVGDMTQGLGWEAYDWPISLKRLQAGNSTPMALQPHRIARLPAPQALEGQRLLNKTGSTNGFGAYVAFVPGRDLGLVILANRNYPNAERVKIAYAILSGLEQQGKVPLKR
Beta-lactamase (Pseudomonas aeruginosa (strain ATCC 15692 / PAO1 / 1C / PRS 101 / LMG12228)), sequence (P24735 27-397 limits assumed): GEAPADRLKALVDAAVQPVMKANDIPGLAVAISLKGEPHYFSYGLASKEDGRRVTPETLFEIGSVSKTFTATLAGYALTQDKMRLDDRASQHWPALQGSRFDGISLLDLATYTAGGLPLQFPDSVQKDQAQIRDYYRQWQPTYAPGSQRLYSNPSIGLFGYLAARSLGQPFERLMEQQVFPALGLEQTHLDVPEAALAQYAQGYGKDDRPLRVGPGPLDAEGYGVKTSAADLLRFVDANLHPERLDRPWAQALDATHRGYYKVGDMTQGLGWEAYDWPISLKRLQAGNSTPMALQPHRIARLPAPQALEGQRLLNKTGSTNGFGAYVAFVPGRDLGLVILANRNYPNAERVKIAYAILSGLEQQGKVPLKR

SMILES	pIC50 [1]	Activity [2]	other results
O=C(NC1CNCCNC1)N1CC[C@@H]2[C@H]1C(=O)N2S(=O)(=O)O	4.77	100 µM	–
O=C(N[C@H]1CCCNCC1)N1CC[C@@H]2[C@H]1C(=O)N2S(=O)(=O)O	6.00	9.4 µM	log10cfu [3]: 4.6; log10cfu [4]: 4.6
O=C(NC1CCCCNCC1)N1CC[C@@H]2[C@H]1C(=O)N2S(=O)(=O)O (stereo in doubt; 12)	–	> 100 µM	–
O=C(NC1CCCCNCC1)N1CC[C@@H]2[C@H]1C(=O)N2S(=O)(=O)O (single isomer, unassigned)	–	12.5 µM	–
O=C1NCCCC[C@@H]1NC(=O)N1CC[C@@H]2[C@H]1C(=O)N2S(=O)(=O)O	6.10	> 100 µM	–
O=C(NC1CCCCCC1)N1CC[C@@H]2[C@H]1C(=O)N2S(=O)(=O)O	–	> 100 µM	–
O=C(N[C@H]1CCCCNC1)N1CC[C@@H]2[C@H]1C(=O)N2S(=O)(=O)O	5.72	50 µM	–
O=C(NC1CCNCC1)N1CC[C@@H]2[C@H]1C(=O)N2S(=O)(=O)O	–	21 µM	log10cfu [5]: 4.7
O=C(N[C@@H]1CNCCOC1)N1CC[C@@H]2[C@H]1C(=O)N2S(=O)(=O)O	–	25 µM	–
O=C(N[C@H]1CNCCOC1)N1CC[C@@H]2[C@H]1C(=O)N2S(=O)(=O)O	–	50 µM	–

Further lines, with some results ahead:

pIC50 [1]	Activity [2]	SMILES	other results
–	> 100 µM	O=C(NC1CCCCNCCC1)N1CC[C@@H]2[C@H]1C(=O)N2S(=O)(=O)O (stereo in doubt; 14) [listing 1 of 2 here]	–
5.40	–	O=C(NC1CCCCNCCC1)N1CC[C@@H]2[C@H]1C(=O)N2S(=O)(=O)O (stereo in doubt; 13) [listing 1 of 2 here]	–
5.47	25 µM	O=C(NC1CCCNCCC1)N1CC[C@@H]2[C@H]1C(=O)N2S(=O)(=O)O	–
–	25 µM	O=C(N[C@@H]1CCCNCC1)N1CC[C@@H]2[C@H]1C(=O)N2S(=O)(=O)O	–
–	> 100 µM	O=C(NC1CCCCNCCC1)N1CC[C@@H]2[C@H]1C(=O)N2S(=O)(=O)O (stereo in doubt; 13) [listing 2 of 2 here]	–
5.30	–	O=C(NC1CCCCNCCC1)N1CC[C@@H]2[C@H]1C(=O)N2S(=O)(=O)O (stereo in doubt; 14) [listing 2 of 2 here]	–
